KLK7 zymogen act = activates the human kallikrein-7 zymogen | purified proKLK7, EDANS-DABCYL substrate fluorescence; 100% is mature enzyme control, 0% vehicle | 370,000 tested, 0.9% active | AID 652039 | activation, % at 7 µM | P49862;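 active means activation above the mean of all tested compounds plus 3 SD, computed per campaign excluding outliers beyond control limits, cut at about 13% in these data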
Target sequence (P49862 whole entry, looked up): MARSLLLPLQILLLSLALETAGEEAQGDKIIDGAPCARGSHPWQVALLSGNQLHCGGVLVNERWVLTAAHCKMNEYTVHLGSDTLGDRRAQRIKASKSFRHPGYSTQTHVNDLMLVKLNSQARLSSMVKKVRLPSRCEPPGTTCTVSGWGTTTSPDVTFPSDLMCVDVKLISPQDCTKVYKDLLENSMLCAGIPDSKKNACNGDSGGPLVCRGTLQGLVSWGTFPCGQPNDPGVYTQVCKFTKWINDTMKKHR
Yeast superoxide = yeast age-related superoxide inhibition as caloric restriction mimetic. S. cerevisiae aged cells, superoxide DHE fluorescence; active compounds read low. superoxide response (% of plate mean), % at 10 µM. 330,000 tested, 0.18% active;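 active means superoxide response under a set limit, about three screen SD below normal, cut at about 65% in these data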;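 further: yeast aged for seven days with compound at 30 °C before DHE staining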
T cell modulator = T cell immune modulators affecting CD8 T cell-vesicle binding. response (vesicle binding), % at 7 µM. 2C CD8+ T cell-vesicle binding, flow cytometry; active compounds read low. 330,000 tested, 0.068% active;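 active means response, share of CD8 T cells binding vesicles, and their 90th percentile fluorescence all below set limits, cut at about 80% in these data, passing the limit was not always enough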;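 further: values below 100% mean blocked vesicle binding to the CD8+ T cells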
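Incubation: binding step 1.5 h, 37 °C, antibody labelling 20 min, ice; system: murine 2C transgenic CD8+ T lymphocytes; technique: cytometric PE anti-B7-1 and Alexa647 anti-CD8 signals after 1% paraformaldehyde fixation; also added: QL9-charged Drosophila Ld/ICAM-1/B7-1 vesicles; control set: naked versus QL9-loaded vesicles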
MIN6 prolif-1 = induces beta-cell replication in MIN6 cells. proliferation, % at 10 µM. MIN6 cells proliferation, ATPlite luminescence, 48 h; cells starved in 0.2% serum; 100% = growth in 10% serum. 330,000 tested, 0.29% active;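 active means compounds whose signal lies at least 3.5 SD above the mean of all wells on their plate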
Rce1 inh = inhibitors of yeast Ras-converting enzyme | AID 2563 | 290,000 tested, 0.27% active | calls only | Q03530 | yeast membranes, quenched prenylated peptide cleavage fluorescence;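 active means fall in fluorescence gain of 50% or more versus controls, with final raw signal at or below 3038400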
Target sequence (Q03530 whole entry, looked up): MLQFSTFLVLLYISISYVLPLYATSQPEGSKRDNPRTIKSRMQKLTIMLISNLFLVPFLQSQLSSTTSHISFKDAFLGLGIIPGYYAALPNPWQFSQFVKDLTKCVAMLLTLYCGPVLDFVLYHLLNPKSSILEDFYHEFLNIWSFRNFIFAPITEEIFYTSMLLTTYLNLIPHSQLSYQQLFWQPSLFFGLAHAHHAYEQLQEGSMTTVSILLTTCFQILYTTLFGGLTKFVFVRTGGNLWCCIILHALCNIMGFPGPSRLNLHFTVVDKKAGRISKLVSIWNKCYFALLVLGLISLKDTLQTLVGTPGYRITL
V-ATPase pHluor = regulators of yeast V-ATPase proton transport; S. cerevisiae, pHLuorin cytosolic pH fluorescence; response, % at 10 µM; 350,000 tested, 0.37% active; AID 504577; in the data active means response mostly above about 7.3%, no sharp cut-off; inactive means mostly below about 5.4%; further: actives read high
MIN6 prolif-2 = confirmation of inducers of beta-cell replication in MIN6 cells; shares compounds with MIN6 prolif-1; MIN6 beta-cell proliferation, ATPlite luminescence, 48 h; cells kept in 0.2% serum; scaled between 0.2% and 10% serum; proliferation increase, % at 50 µM; 920 tested, under 10 active; AID 463095;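 active means proliferation increase above 40% at any of the four tested concentrations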
Numbers stand for hits; . = inactive; / = no result given. Hits are enriched below; roughly 1.9% of the tested compounds scored in any of these assays.

SMILES	KLK7 zymogen act	Yeast superoxide	T cell modulator	MIN6 prolif-1	Rce1 inh	V-ATPase pHluor	MIN6 prolif-2
CC(C)C[C@H](NC(=O)N1CCn2c1nc1ccccc12)C(=O)N1CCCCC1	.	.	.	12.3	.	.	.
N#CCc1ccc(Oc2ncccn2)cc1	.	.	.	8.4	.	.	.
CC1CCN(Cc2cc(=O)oc3cc4c(cc23)CCCC4)CC1	.	.	.	.	.	.	/
CCNS(=O)(=O)c1ccc2nc(NC(=O)/C=C/c3cc(OC)c(OC)c(OC)c3)sc2c1	.	.	.	.	.	.	/
CCOc1ccc(NC(=O)CN(C)C(=O)c2cc(S(=O)(=O)N3CCCCC3)ccc2C)cc1OCC	.	.	.	12	.	.	.
CCOC(=O)c1sc2nc(C)nc(SCC(=O)N(CC)C3CCS(=O)(=O)C3)c2c1C (configuration not stated)	.	.	.	.	.	.	/
Cc1cc(C)n2nc(C(=O)OCC(=O)N(Cc3ccccc3)C(C)C)nc2n1	.	/	/	.	/	.	/
C=CCNC(=O)c1ccccc1NC(=O)COc1ccccc1	.	.	.	8.4	.	.	.
CCOC(=O)c1c(C)oc2ccc(O)c(CN3CCCCC3)c12	.	.	.	.	.	.	/
CCC(=O)N1CCc2cc(S(=O)(=O)CCC(=O)Nc3cccc(F)c3)ccc21	.	.	.	8.9	.	.	.
CC1CCN(CCOc2ccccc2-c2ccccc2)CC1	.	.	.	0.0	.	.	.
CCCn1c(N)c(C(=O)COC(=O)/C=C/c2ccc(OC(F)F)c(OC)c2)c(=O)[nH]c1=O	.	.	.	7.4	/	.	.
CCCc1cc(=O)oc2c(C)c(OCC(=O)N3CCC(C(N)=O)CC3)ccc12	.	.	.	.	.	.	/
CCCCn1c(-c2nonc2N)nc2ccccc21	.	.	.	8.1	.	.	.
CCOC(=O)c1c(C)[nH]c(C)c1C(=O)CSc1nnnn1-c1ccccc1	.	.	.	5.5	.	.	.
CC1CC1C(=O)OCC(=O)NCc1ccccc1 (configuration not stated)	.	.	.	.	/	.	/
CN1CC=C(c2ccc(C(F)(F)F)cc2)N(c2ccccc2)C1=O	.	/	/	/	/	/	/
O=C(CN1C(=O)NC2(CCCCC2)C1=O)Nc1ccc(Cl)c(S(=O)(=O)N2CCOCC2)c1	.	.	.	.	/	.	/
Cc1ccc(Nc2nc3c(c(=O)[nH]2)CCCC3)cc1	.	.	.	5.8	.	.	.
CN1C(=O)N(C)c2ccc(Br)c3cccc1c23	.	.	.	8.6	.	.	.
CCCCOc1ccc(C(=O)NC2CCCCN(Cc3ccccc3C)C2=O)cc1 (configuration not stated)	.	/	/	/	/	/	/
O=C(c1cnsn1)N1CCC(CO)(Cc2cccc(F)c2)CC1	.	.	.	8.2	.	.	.
CC(=O)Nc1n[nH]c(S(=O)(=O)Cc2ccc(Cl)cc2Cl)n1	.	.	.	8.0	.	.	.
Cn1c(SCC(=O)NCC2CCCO2)nnc1-c1c[nH]c2ccccc12 (configuration not stated)	.	.	.	.	.	.	/
COc1ccc(S(=O)(=O)N2CCC3(CC2)OCCN3S(=O)(=O)c2cccs2)cc1	.	.	.	13	.	.	.
SMILES	KLK7 zymogen act	Yeast superoxide	T cell modulator	MIN6 prolif-1	Rce1 inh	V-ATPase pHluor	MIN6 prolif-2
COC(=O)c1nnn(-c2ccccc2)c1N	.	.	.	.	.	.	/
CCOc1ncccc1C(=O)Nc1cccc(S(=O)(=O)N2CCCCC2)c1	.	.	.	.	/	.	/
O=c1cc(-c2ccc(O)cc2)oc2cc(O)c(C3OC(CO)C(O)C(O)C3O)c(O)c12 (configuration not stated)	.	.	.	9.0	/	.	.
COc1cc2c(cc1OC)C1=C(C#N)CC/C(=N\S(=O)(=O)c3cccc(Cl)c3)N1CC2	.	.	.	.	.	.	/
Cc1noc(C)c1COc1ccccc1C(=O)Nc1cccc(S(=O)(=O)N(C)C)c1	.	.	.	13.9	.	.	.
Cc1c(O)c(CN2CCCCC2)cc2c1oc(=O)c1ccccc12	.	.	.	.	.	.	/
CCOC(=O)N1C(=O)[C@](CC)(c2ccccc2)N1C(=O)OCC	.	.	.	12.2	.	.	.
Cc1cccn2c(=O)c3cc(C(=O)NCc4ccc(F)cc4)c(=N)n(CCCN4CCOCC4)c3nc12	.	/	/	/	/	.	/
CC(=O)Nc1cccc(N2C(=O)CC(Cc3ccccc3)C2=O)c1 (configuration not stated)	.	.	.	.	.	/	/
O=C(c1ccc(-n2ccnc2)cc1)N1CCCC(CO)(Cc2cccc(Cl)c2)C1 (configuration not stated)	.	.	.	16	.	.	.
COc1ccc(OC)c(N2C(N)=NC(N)=NC23CCCC3)c1	.	.	.	5.7	/	.	.
O=C1C=C(c2ccc(F)c(Cl)c2)C[C@@H](c2ccc(F)cc2)C1	.	.	.	.	/	.	/
Cc1cccn2c(=O)c3cc(C#N)c(=NC(=O)c4ccncc4)n(CCCOC(C)C)c3nc12	.	.	.	.	.	.	/
CC1CC(C)CN(CCCNC(=O)CN2C(=O)CSc3ccc(S(=O)(=O)N4CCOCC4)cc32)C1 (configuration not stated)	.	.	.	.	.	.	/
O=C(COc1nncc2ccccc12)Nc1ccc(F)c(F)c1	.	.	.	.	/	.	/
COc1ccc2c(Cl)c(C(=O)N/N=C/c3cccnc3)sc2c1	.	.	.	15.2	.	.	.
Cc1c(CCC(=O)O)c(=O)oc2cc3occ(C(C)(C)C)c3cc12	.	.	.	.	.	.	/
CCOC(=O)C1=C(C)NC(=O)NC1c1ccc(OC(=O)c2ccco2)c(OC)c1 (configuration not stated)	.	.	.	4.7	.	.	.
Cc1cccc(N2C(N)=NC(N)=NC23CCCCC3)c1	.	.	.	/	.	.	/
CCOc1ccc2ncc(S(=O)(=O)c3ccccc3)c(N3CCC4(CC3)OCCO4)c2c1	.	.	.	0.0	.	/	.
CCOc1ncccc1C(=O)Nc1cccc(S(=O)(=O)NC2=NCCC2)c1	.	.	.	11.9	/	.	.
COc1ccc(CCNC(=O)COC(=O)c2ccco2)cc1OC	.	.	.	.	.	.	/
NNC(=O)c1cc(Cl)ccc1Cl	.	.	.	.	.	.	/
Cc1nc2oc3c(NCc4ccccn4)ncnc3c2c2c1COC(C)(C)C2	.	.	.	.	.	.	/
O=S(=O)(c1ccc(Oc2ccc(F)c(Cl)c2)nc1)N1CCOCC1	.	.	.	13	.	.	.
COc1ncnc(-c2ccccc2)c1-c1ccccc1	.	.	.	7.8	.	.	.
